Experimental data taken from ChEMBL document CHEMBL2311271 (Eur J Med Chem, 2013).

Test system: MCF7
Test: Cytotoxicity against human MCF7 cells by MTT assay
Type: functional, cell-based
Method in brief: (§1)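 Cells grown in RPMI-1640 with 10% fetal calf serum plus penicillin and streptomycin, 37 °C, 5% CO₂. Compounds in DMSO, final ≤2% (v/v), tested in 96-well cultures with MTT staining. IC₅₀ = concentration cutting optical density 50% versus untreated cells; three replicate wells per point; mean of three independent determinations.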

Compared with `Cc1c2c(cc[n+]1Cc1ccccc1)c1ccc(OCC(C)C)cc1n2CC(C)C`, `CCCCCCCCCCOc1ccc2c3cc[n+](Cc4ccccc4)c(C)c3n(CC(C)C)c2c1` is 1.6-fold lower in IC50: 2.9 µM for the first, 1.8 µM for the second.

Compared with `Cc1c2c(cc[n+]1Cc1ccccc1)c1ccc(OCCCc3ccccc3)cc1n2CC(C)C`, `CCCCOc1ccc2c3cc[n+](Cc4ccccc4)c(C)c3n(CCCc3ccccc3)c2c1` is 2.4-fold lower in IC50: 9.2 µM for the first, 3.8 µM for the second. The second is the more potent here.

Test system: A-375
Test: Cytotoxicity against human A375 cells by MTT assay
Type: functional, cell-based
Method in brief: as §1

Going from `Cc1c2c(cc[n+]1Cc1ccccc1)c1ccc(OCC(C)C)cc1n2CC(C)C` to `CCCCCCCCCCOc1ccc2c3cc[n+](Cc4ccccc4)c(C)c3n(CC(C)C)c2c1`, the IC50 falls from 3.9 µM to less than 1.5 µM. The second is the more potent here.

First: Cc1c2c(cc[n+]1Cc1ccccc1)c1ccc(OCCCc3ccccc3)cc1n2CC(C)C
Second: CCCCOc1ccc2c3cc[n+](Cc4ccccc4)c(C)c3n(CCCc3ccccc3)c2c1
The IC50 of the first is lower: less than 1.5 µM for the first, 1.5 µM for the second. The first is the more potent here.

Test system: HT-29
Test: Cytotoxicity against human HT-29 cells by MTT assay
Type: functional, cell-based
Method in brief: as §1

Compared with `Cc1c2c(cc[n+]1Cc1ccccc1)c1ccc(OCC(C)C)cc1n2CC(C)C`, `CCCCCCCCCCOc1ccc2c3cc[n+](Cc4ccccc4)c(C)c3n(CC(C)C)c2c1` is 2.5-fold lower in IC50: 4.2 µM for the first, 1.7 µM for the second. The second is the more potent here.

`Cc1c2c(cc[n+]1Cc1ccccc1)c1ccc(OCCCc3ccccc3)cc1n2CC(C)C` and `CCCCOc1ccc2c3cc[n+](Cc4ccccc4)c(C)c3n(CCCc3ccccc3)c2c1` are within 1.5-fold of each other in IC50: 4.9 µM for the first, 3.4 µM for the second.

Test system: Bel-7402
Test: Cytotoxicity against human Bel7402 cells by MTT assay
Type: functional, cell-based
Method in brief: as §1

`Cc1c2c(cc[n+]1Cc1ccccc1)c1ccc(OCC(C)C)cc1n2CC(C)C` and `CCCCCCCCCCOc1ccc2c3cc[n+](Cc4ccccc4)c(C)c3n(CC(C)C)c2c1` are within 1.5-fold of each other in IC50: 4.3 µM for the first, 5.8 µM for the second.

Going from `Cc1c2c(cc[n+]1Cc1ccccc1)c1ccc(OCCCc3ccccc3)cc1n2CC(C)C` to `CCCCOc1ccc2c3cc[n+](Cc4ccccc4)c(C)c3n(CCCc3ccccc3)c2c1`, the IC50 rises from 1.3 µM to 2.5 µM (1.9-fold).

Test system: 786-0
Test: Cytotoxicity against human 786-0 cells by MTT assay
Type: functional, cell-based
Method in brief: as §1

Going from `Cc1c2c(cc[n+]1Cc1ccccc1)c1ccc(OCC(C)C)cc1n2CC(C)C` to `CCCCCCCCCCOc1ccc2c3cc[n+](Cc4ccccc4)c(C)c3n(CC(C)C)c2c1`, the IC50 falls from 3.4 µM to 1.9 µM (1.8-fold). The second is the more potent here.

`Cc1c2c(cc[n+]1Cc1ccccc1)c1ccc(OCCCc3ccccc3)cc1n2CC(C)C` and `CCCCOc1ccc2c3cc[n+](Cc4ccccc4)c(C)c3n(CCCc3ccccc3)c2c1` are within 1.5-fold of each other in IC50: 2.3 µM for the first, 2.6 µM for the second.

Test system: KB
Test: Cytotoxicity against human KB cells by MTT assay
Type: functional, cell-based
Method in brief: as §1

`Cc1c2c(cc[n+]1Cc1ccccc1)c1ccc(OCC(C)C)cc1n2CC(C)C` and `CCCCCCCCCCOc1ccc2c3cc[n+](Cc4ccccc4)c(C)c3n(CC(C)C)c2c1` cannot be ordered by IC50: less than 1.5 µM for the first, less than 1.5 µM for the second.

`Cc1c2c(cc[n+]1Cc1ccccc1)c1ccc(OCCCc3ccccc3)cc1n2CC(C)C` and `CCCCOc1ccc2c3cc[n+](Cc4ccccc4)c(C)c3n(CCCc3ccccc3)c2c1` cannot be ordered by IC50: less than 1.5 µM for the first, less than 1.5 µM for the second.

Test system: SCaBER
Test: Cytotoxicity against human SCaBER cells by MTT assay
Type: functional, cell-based
Method in brief: as §1

Going from `Cc1c2c(cc[n+]1Cc1ccccc1)c1ccc(OCC(C)C)cc1n2CC(C)C` to `CCCCCCCCCCOc1ccc2c3cc[n+](Cc4ccccc4)c(C)c3n(CC(C)C)c2c1`, the IC50 falls from 12.8 µM to 7.8 µM (1.6-fold). The second is the more potent here.

`Cc1c2c(cc[n+]1Cc1ccccc1)c1ccc(OCCCc3ccccc3)cc1n2CC(C)C` and `CCCCOc1ccc2c3cc[n+](Cc4ccccc4)c(C)c3n(CCCc3ccccc3)c2c1` are within 1.5-fold of each other in IC50: 3.6 µM for the first, 4.7 µM for the second.

Test system: HeLa
Test: Cytotoxicity against human HeLa cells by MTT assay
Type: functional, cell-based
Method in brief: as §1

`Cc1c2c(cc[n+]1Cc1ccccc1)c1ccc(OCC(C)C)cc1n2CC(C)C` and `CCCCCCCCCCOc1ccc2c3cc[n+](Cc4ccccc4)c(C)c3n(CC(C)C)c2c1` are within 1.5-fold of each other in IC50: 2.1 µM for the first, 1.6 µM for the second.

Compared with `Cc1c2c(cc[n+]1Cc1ccccc1)c1ccc(OCCCc3ccccc3)cc1n2CC(C)C`, `CCCCOc1ccc2c3cc[n+](Cc4ccccc4)c(C)c3n(CCCc3ccccc3)c2c1` is 2.8-fold higher in IC50: 1.4 µM for the first, 3.9 µM for the second. The first is the more potent here.

Test system: OS-RC-2
Test: Cytotoxicity against human OS-RC2 cells by MTT assay
Type: functional, cell-based
Method in brief: as §1

Going from `Cc1c2c(cc[n+]1Cc1ccccc1)c1ccc(OCC(C)C)cc1n2CC(C)C` to `CCCCCCCCCCOc1ccc2c3cc[n+](Cc4ccccc4)c(C)c3n(CC(C)C)c2c1`, the IC50 falls from 8.3 µM to 4 µM (2.1-fold).

Compared with `Cc1c2c(cc[n+]1Cc1ccccc1)c1ccc(OCCCc3ccccc3)cc1n2CC(C)C`, `CCCCOc1ccc2c3cc[n+](Cc4ccccc4)c(C)c3n(CCCc3ccccc3)c2c1` is 1.9-fold higher in IC50: 3.5 µM for the first, 6.8 µM for the second. The first is the more potent here.

Test system: not listed separately
Test: Cytotoxicity against human Blu-87 cells by MTT assay
Type: functional, cell-based
Method in brief: as §1

Going from `Cc1c2c(cc[n+]1Cc1ccccc1)c1ccc(OCC(C)C)cc1n2CC(C)C` to `CCCCCCCCCCOc1ccc2c3cc[n+](Cc4ccccc4)c(C)c3n(CC(C)C)c2c1`, the IC50 falls from 5.2 µM to 3.2 µM (1.6-fold).

`Cc1c2c(cc[n+]1Cc1ccccc1)c1ccc(OCCCc3ccccc3)cc1n2CC(C)C` and `CCCCOc1ccc2c3cc[n+](Cc4ccccc4)c(C)c3n(CCCc3ccccc3)c2c1` are within 1.5-fold of each other in IC50: 3.8 µM for the first, 4.4 µM for the second.

Test system: U-251
Test: Cytotoxicity against human U251 cells by MTT assay
Type: functional, cell-based
Method in brief: as §1

Going from `Cc1c2c(cc[n+]1Cc1ccccc1)c1ccc(OCC(C)C)cc1n2CC(C)C` to `CCCCCCCCCCOc1ccc2c3cc[n+](Cc4ccccc4)c(C)c3n(CC(C)C)c2c1`, the IC50 falls from 4.5 µM to 1.5 µM (3-fold). The second is the more potent here.

`Cc1c2c(cc[n+]1Cc1ccccc1)c1ccc(OCCCc3ccccc3)cc1n2CC(C)C` and `CCCCOc1ccc2c3cc[n+](Cc4ccccc4)c(C)c3n(CCCc3ccccc3)c2c1` are within 1.5-fold of each other in IC50: 2.5 µM for the first, 3.7 µM for the second.

Test system: CWR22R
Test: Cytotoxicity against human 22Rv1 cells by MTT assay
Type: functional, cell-based
Method in brief: as §1

Compared with `Cc1c2c(cc[n+]1Cc1ccccc1)c1ccc(OCC(C)C)cc1n2CC(C)C`, `CCCCCCCCCCOc1ccc2c3cc[n+](Cc4ccccc4)c(C)c3n(CC(C)C)c2c1` is lower in IC50: 2.6 µM for the first, less than 1.5 µM for the second.

`Cc1c2c(cc[n+]1Cc1ccccc1)c1ccc(OCCCc3ccccc3)cc1n2CC(C)C` and `CCCCOc1ccc2c3cc[n+](Cc4ccccc4)c(C)c3n(CCCc3ccccc3)c2c1` are within 1.5-fold of each other in IC50: 2.8 µM for the first, 3.4 µM for the second.

Test system: 769-P
Test: Cytotoxicity against human 769-P cells by MTT assay
Type: functional, cell-based
Method in brief: as §1

`Cc1c2c(cc[n+]1Cc1ccccc1)c1ccc(OCC(C)C)cc1n2CC(C)C` and `CCCCCCCCCCOc1ccc2c3cc[n+](Cc4ccccc4)c(C)c3n(CC(C)C)c2c1` cannot be ordered by IC50: less than 1.5 µM for the first, less than 1.5 µM for the second.

`Cc1c2c(cc[n+]1Cc1ccccc1)c1ccc(OCCCc3ccccc3)cc1n2CC(C)C` and `CCCCOc1ccc2c3cc[n+](Cc4ccccc4)c(C)c3n(CCCc3ccccc3)c2c1` are within 1.5-fold of each other in IC50: 3.7 µM for the first, 2.9 µM for the second.

Test system: HepG2
Test: Cytotoxicity against human HepG2 cells by MTT assay
Type: functional, cell-based
Method in brief: as §1

Going from `Cc1c2c(cc[n+]1Cc1ccccc1)c1ccc(OCC(C)C)cc1n2CC(C)C` to `CCCCCCCCCCOc1ccc2c3cc[n+](Cc4ccccc4)c(C)c3n(CC(C)C)c2c1`, the IC50 falls from 5.7 µM to 2.4 µM (2.4-fold). The second is the more potent here.

`Cc1c2c(cc[n+]1Cc1ccccc1)c1ccc(OCCCc3ccccc3)cc1n2CC(C)C` and `CCCCOc1ccc2c3cc[n+](Cc4ccccc4)c(C)c3n(CCCc3ccccc3)c2c1` are within 1.5-fold of each other in IC50: 4 µM for the first, 4.1 µM for the second.

Test system: BGC-823
Test: Cytotoxicity against human BGC823 cells by MTT assay
Type: functional, cell-based
Method in brief: as §1

First: Cc1c2c(cc[n+]1Cc1ccccc1)c1ccc(OCC(C)C)cc1n2CC(C)C
Second: CCCCCCCCCCOc1ccc2c3cc[n+](Cc4ccccc4)c(C)c3n(CC(C)C)c2c1
The IC50 of the first is 2.7-fold higher: 5.4 µM for the first, 2 µM for the second. The second is the more potent here.

First: Cc1c2c(cc[n+]1Cc1ccccc1)c1ccc(OCCCc3ccccc3)cc1n2CC(C)C
Second: CCCCOc1ccc2c3cc[n+](Cc4ccccc4)c(C)c3n(CCCc3ccccc3)c2c1
The IC50 of the first is 1.6-fold lower: 2.5 µM for the first, 4.1 µM for the second.

Test system: A549
Test: Cytotoxicity against human A549 cells by MTT assay
Type: functional, cell-based
Method in brief: as §1

Compared with `Cc1c2c(cc[n+]1Cc1ccccc1)c1ccc(OCC(C)C)cc1n2CC(C)C`, `CCCCCCCCCCOc1ccc2c3cc[n+](Cc4ccccc4)c(C)c3n(CC(C)C)c2c1` is lower in IC50: 4.3 µM for the first, less than 1.5 µM for the second.

`Cc1c2c(cc[n+]1Cc1ccccc1)c1ccc(OCCCc3ccccc3)cc1n2CC(C)C` and `CCCCOc1ccc2c3cc[n+](Cc4ccccc4)c(C)c3n(CCCc3ccccc3)c2c1` cannot be ordered by IC50: less than 1.5 µM for the first, less than 1.5 µM for the second.
